{"data": "Experimental data from different studies", "target": "Mitogen-activated protein kinase kinase kinase 11 (MAP3K11, Homo sapiens, UniProt Q16584)", "note": "Protocols differ between the studies behind these lines."}
{"Compound": "CNC(=O)[C@@H]1CC[C@@H](n2c(-c3ccc4cnccc4c3)nc3ccc(C(=O)NCc4cccc(C(N)=O)c4)cc32)C1", "assay": "binding, competition with immobilised ligand", "conditions": "1 µM", "remaining binding [%]": 100}
{"Compound": "O=C(Nc1ccc(Oc2ccc(F)cc2)cc1)N1CCc2ncccc2[C@H]1c1ccc(F)cc1", "assay": "cell-free assay, competition with immobilised ligand", "conditions": "1 µM", "remaining binding [%]": 78}
{"Compound": "CN(CCCC(F)(F)F)c1nccc(-c2cnn3ncccc23)n1", "assay": "binding", "conditions": "1 µM", "remaining binding [%]": 75}
{"Compound": "Cn1cc(Cl)c2c(Oc3c(F)cc(Nc4cc(Cl)nc(N)n4)cc3F)ccnc21", "assay": "cell-free assay, competition with immobilised ligand", "conditions": "0.1 µM", "remaining binding [%]": 100}
{"Compound": "O=C(c1ccc(Nc2nccc(-c3cc4ccccc4s3)n2)cc1)N1CCC(N2CCCC2)CC1", "assay": "binding, competition with immobilised ligand", "conditions": "1 µM", "remaining binding [%]": 57}
{"Compound": "CN(c1nccc(-c2cnn3ncccc23)n1)C1CC1", "assay": "binding", "conditions": "1 µM", "remaining binding [%]": 100}
{"Compound": "COc1cnc(Nc2cccc(S(N)(=O)=O)c2)nc1N1CCN(c2ccccc2)CC1", "assay": "binding, competition with immobilised ligand", "conditions": "1 µM", "remaining binding [%]": 76}
{"Compound": "O=C(c1ccc(Nc2ncc(Cl)c(-c3ccc(Cl)s3)n2)cc1)N1CCC(N2CCCC2)CC1", "assay": "binding, competition with immobilised ligand", "conditions": "1 µM", "remaining binding [%]": 13}
{"Compound": "C[C@H](c1cccc(C#N)c1)n1cc(Cl)cc(C(N)=O)c1=N", "assay": "cell-free assay, competition with immobilised ligand", "conditions": "1 µM", "remaining binding [%]": 100}
{"Compound": "O=C(c1ccc(Nc2ncc(Cl)c(-c3cc4ccccc4s3)n2)cc1)N1CCC(N2CCCC2)CC1", "assay": "binding, competition with immobilised ligand", "conditions": "1 µM", "remaining binding [%]": 11}
{"Compound": "O=C(NCc1ncc(C(F)(F)F)cc1Cl)c1ccc2c(c1)C1(CCS(=O)(=O)CC1)[C@H](C1CC1)N2S(=O)(=O)c1ccc(F)cc1", "assay": "cell-free assay, competition with immobilised ligand", "conditions": "1 µM", "remaining binding [%]": 100}
{"Compound": "CN(C)c1nccc(-c2cnc3ncccn23)n1", "assay": "binding", "conditions": "1 µM", "remaining binding [%]": 88}
{"Compound": "O=C(NCC1CCOCC1)c1n[nH]cc1NC(=O)c1c(F)cccc1F", "assay": "binding, competition with immobilised ligand", "conditions": "1 µM", "remaining binding [%]": 100}
{"Compound": "CN1CCN(c2cnc3c(C4CCN(C(=O)c5ccc(OC(F)(F)F)cc5N)CC4)ncnc3c2)CC1", "assay": "cell-free assay, competition with immobilised ligand", "conditions": "1 µM", "remaining binding [%]": 100}
{"Compound": "CN(C)c1nccc(-c2cnn3ncccc23)n1", "assay": "binding", "conditions": "1 µM", "remaining binding [%]": 98}
{"Compound": "C[C@@H]1CN(c2cc(-c3nn(C)c4ccc(OC5(C)CC5)cc34)ncn2)C[C@H](C)O1", "assay": "cell-free assay, competition with immobilised ligand", "conditions": "1 µM", "remaining binding [%]": 100}
{"Compound": "C[C@@H]1CCN(c2nccc(-c3cnn4ncccc34)n2)C1", "assay": "binding", "conditions": "1 µM", "remaining binding [%]": 100}
{"Compound": "c1cncc(-c2cccc(Nc3nccc(NC4CCCCC4)n3)c2)c1", "assay": "binding, competition with immobilised ligand", "conditions": "10 µM", "remaining binding [%]": 30}
{"Compound": "FC(F)(F)Oc1cccc(-c2cnc3ccc(-c4ccncc4)nn23)c1", "assay": "cell-free assay, competition with immobilised ligand", "conditions": "5 µM", "remaining binding [%]": 95}
{"Compound": "N[C@H]1CCN(c2nccc(-c3cnn4ncccc34)n2)C1", "assay": "binding", "conditions": "1 µM", "remaining binding [%]": 85}
